# Data as given in ChEMBL document CHEMBL1125701 (J Med Chem, 1991).
# Experiments:
# [1] = biological target: Mu-type opioid receptor (Homo sapiens) (UniProt P35372); details: 100 nM
# [2] = biological target: Kappa-type opioid receptor (Homo sapiens) (UniProt P41145); details: 100 nM
# [3] = biological target: Kappa-type opioid receptor (Cavia porcellus) (UniProt P41144); experiment: Selectivity ratio is IC50 value of opioid receptor kappa to that of opioid receptor delta
# [4] = biological target: Delta-type opioid receptor (Mus musculus) (UniProt P32300); experiment: Antagonistic potency at opioid receptor delta (100 nM) (Ke =IC50 in the presence of antagonist divided by the control IC50 value); format: functional
# Summary of the method: (§1)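 Electrically stimulated mouse vas deferens preparation, δ agonist DADLE. The antagonist was incubated with the tissue for 15 min before agonist testing. DADLE IC50 was measured with and without antagonist on the same preparation. IC50 ratio = IC50 with antagonist / control IC50. Ke = [antagonist]/(IC50 ratio − 1).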
# [5] = biological target: Mu-type opioid receptor (Cavia porcellus) (UniProt P97266)
# [6] = biological target: Mu-type opioid receptor (Cavia porcellus) (UniProt P97266); experiment: Selectivity ratio is IC50 value of mu-opioid receptor to that of delta-opioid receptor
# [7] = biological target: Kappa-type opioid receptor (Cavia porcellus) (UniProt P41144)
# [8] = biological target: Mu-type opioid receptor (Cavia porcellus) (UniProt P97266); experiment: Antagonistic potency at opioid receptor mu (200 nM) (Ke =IC50 in the presence of antagonist divided by the control IC50 value); format: functional
# Summary of the method: (§2)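 Electrically stimulated guinea pig ileal longitudinal muscle, μ agonist morphine. The antagonist was preincubated for 15 min before agonist testing. Agonist IC50 was measured with and without antagonist on the same preparation. IC50 ratio = IC50 with antagonist / control IC50. Ke = [antagonist]/(IC50 ratio − 1).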
# [9] = biological target: Delta-type opioid receptor (Mus musculus) (UniProt P32300); experiment: Antagonistic potency at opioid receptor delta (20 nM) (Ke =IC50 in the presence of antagonist divided by the control IC50 value); format: functional
# Summary of the method: as §1
# [10] = biological target: Kappa-type opioid receptor (Cavia porcellus) (UniProt P41144); experiment: Antagonistic potency at opioid receptor kappa (200 nM) (Ke =IC50 in the presence of antagonist divided by the control IC50 value); format: functional
# Summary of the method: as §2, with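 “κ” for “μ”, “ethylketazocine.” for “morphine.”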
# [11] = biological target: Kappa-type opioid receptor (Cavia porcellus, UniProt P41144); experiment: Compound was evaluated for the binding affinity to opioid receptor kappa using [3H]-EK as radioligand in guinea pig brain membrane; format: cell membranes
# Summary of the method: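 Radioligand displacement in guinea pig brain membranes, modified from an earlier published method. [3H]EK was used with 1 μM DAMGO present to block μ sites.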
# [12] = biological target: Mu-type opioid receptor (Cavia porcellus) (UniProt P97266); experiment: Selectivity ratio is Ki value of mu-opioid receptor to that of delta-opioid receptor
# [13] = biological target: Kappa-type opioid receptor (Cavia porcellus) (UniProt P41144); experiment: Selectivity ratio is Ki value of opioid receptor kappa to that of delta-opioid receptor
# [14] = biological target: Kappa-type opioid receptor (Cavia porcellus) (UniProt P41144); experiment: Selectivity ratio is IC50 value of opioid receptor kappa to that of delta-opioid receptor
# [15] = biological target: Kappa-type opioid receptor (Homo sapiens) (UniProt P41145); experiment: Competitive inhibition of Ethylketazocine on Guinea pig ileal longitudinal muscle for the opioid receptor kappa at 200 nM; format: functional
# Summary of the method: as §2, with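 “κ” for “μ”, “ethylketazocine.” for “morphine.”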
# [16] = biological target: Delta-type opioid receptor (Mus musculus) (UniProt P32300); experiment: Antagonistic potency at opioid receptor delta (200 nM) (Ke =IC50 in the presence of antagonist divided by the control IC50 value); format: functional
# Summary of the method: as §1
# Mu-type opioid receptor = Mu-type opioid receptor (Cavia porcellus, UniProt P97266); experiment: Compound was evaluated for the binding affinity to Opioid receptor mu using [3H]DAMGO as radioligand in guinea pig brain membrane; format: cell membranes
# [17] = biological target: Mu-type opioid receptor (Homo sapiens) (UniProt P35372); experiment: Competitive inhibition of Morphine on Guinea pig ileal longitudinal muscle for the opioid receptor mu at 200 nM; format: functional
# Summary of the method: as §2
# [18] = biological target: Kappa-type opioid receptor (Cavia porcellus) (UniProt P41144); experiment: Antagonistic potency at opioid receptor kappa (20 nM) (Ke =IC50 in the presence of antagonist divided by the control IC50 value); format: functional
# Summary of the method: as §2, with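 “κ” for “μ”, “ethylketazocine.” for “morphine.”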
# [19] = biological target: Kappa-type opioid receptor (Homo sapiens) (UniProt P41145); experiment: Competitive inhibition of Ethylketazocine on Guinea pig ileal longitudinal muscle for the opioid receptor kappa at 20 nM; format: functional
# Summary of the method: as §2, with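 “κ” for “μ”, “ethylketazocine.” for “morphine.”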
SMILES,Ratio [3],Ke [4],Ke [5],Ratio [6],Ke [7],Ke [8],Ke [10],also measured
Oc1ccc2c3c1O[C@H]1c4nc5ccccc5cc4C[C@@]4(O)[C@@H](C2)N(CC2CC2)CC[C@]314,8,1.9,11,6,15.4,–,–,IC50 ratio [1]: 9.9; IC50 ratio [2]: 7.5
Oc1ccc2c3c1O[C@H]1c4oc5ccccc5c4C[C@@]4(O)[C@@H](C2)N(CC2CC2)CC[C@]314,–,–,–,–,–,27,48,Ke [9]: 0.27
Oc1ccc2c3c1O[C@H]1C(c4c[nH]c5ccccc45)=CC[C@@]4(O)[C@@H](C2)N(CC2CC2)CC[C@]314,–,–,–,0.21,–,1.1,0.83,Ki [11]: 6.2 nM; Ratio [12]: 0.6; Ratio [13]: 6; Ratio [14]: 0.16; IC50 ratio [15]: 243; Ke [16]: 5.1; Ki (Mu-type opioid receptor): 0.63 nM; IC50 ratio [17]: 189
Oc1ccc2c3c1O[C@H]1C(c4ccccc4)=CC[C@@]4(O)[C@@H](C2)N(CC2CC2)CC[C@]314,–,13.5,0.68,–,1.7,–,–,IC50 ratio [1]: 148
Oc1ccc2c3c1O[C@H]1c4nc5ccccc5nc4C[C@@]4(O)[C@@H](C2)N(CC2CC2)CC[C@]314,5,–,–,3,–,5.5,10,Ke [9]: 1.9; Ratio [12]: 9; Ratio [13]: 227; IC50 ratio [15]: 21; IC50 ratio [17]: 37
Cn1c2c(c3c1[C@@H]1Oc4c(O)ccc5c4[C@@]14CCN(CC1CC1)[C@H](C5)[C@]4(O)C3)CCCC2,–,–,158,–,254,–,–,–
Oc1ccc2c3c1O[C@H]1C(c4ccc[nH]4)=CC[C@@]4(O)[C@@H](C2)N(CC2CC2)CC[C@]314,0.03,8.2,–,–,–,–,–,Ke [18]: 0.23; IC50 ratio [19]: 89
